These results are taken from ChEMBL document CHEMBL1149148, “Synthesis and structure-activity relationships of novel 7-substituted 1,4-dihydro-4-oxo-1-(2-thiazolyl)-1,8-naphthyridine-3-carboxylic acids as antitumor agents. Part 2” (J Med Chem, 2004).

In assay [1] the test system is Mus musculus. Put plainly: Ratio of median survival time of treated mice (T) to that of median survival time of controls (C) in mice infected with p388 cells (in vivo) at a dose of 3.13 mg/kg. In kind it is functional. The method in brief: (§1)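 BDF1 mice implanted ip with 0.1 mL diluted ascites fluid carrying 10⁶ P388 leukemia cells. Dosing ip on days 1 and 5 after implantation. Test compounds were suspended in 0.4% CMC, and reference drugs were dissolved and diluted in distilled water. Seven mice per group. T/C (%) = median survival time of treated group / median survival time of control group × 100.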

For assay [2], the system named is Mus musculus. Put plainly: Ratio of median survival time of treated mice (T) to that of median survival time of controls (C) in mice infected with p388 cells (in vivo) at a dose of 6.25 mg/kg. In kind it is functional. The method in brief:
as §1

The subject of assay [3] is PANC-1. Briefly: Cytotoxic activity against human tumor PANC-1 pancreas cells. In kind it is functional, cell-based. The procedure, abridged: (§2)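 Hs746T and PANC-1 cells kept in Dulbecco's modified Eagle's medium with 10% FBS. Seeded at (1-2) × 10⁴ cells/mL, 24 h preincubation, then graded compound concentrations for 72 h at 37 °C in 5% CO₂. MTT (5 mg/mL solution) added for 4 h, formazan taken up in DMSO, read at 570/690 nm. IC50 is 50% absorbance reduction relative to control. At least two independent experiments averaged.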

Assay [4] deals with HL-60. Briefly: Cytotoxic activity against human tumor HL-60 leukemia cells. In kind it is functional, cell-based. The procedure, abridged:
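HL-60 cells grown in RPMI 1640 with 20% FBS. Seeded at (1-2) × 10⁴ cells/mL, preincubated 24 h, then exposed to a range of compound concentrations for 72 h at 37 °C in 5% CO₂. Read by MTT (5 mg/mL solution, 4 h), formazan dissolved in DMSO, absorbance 570 nm/690 nm. IC50 is the concentration giving 50% absorbance reduction vs control. Mean of at least two independent experiments.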

The subject of assay [5] is Mus musculus. Put plainly: Ratio of median survival time of treated mice (T) to that of median survival time of controls (C) in mice infected with p388 cells (in vivo) at a dose of 12.5 mg/kg. Type of assay: functional. The procedure, abridged: as §1
Assay [6] concerns Mus musculus. Briefly: Ratio of median survival time of treated mice (T) to that of median survival time of controls (C) in mice infected with p388 cells (in vivo) at a dose of 50 mg/kg. Type of assay: functional. The procedure, abridged: as §1
Assay [7] relates to SCaBER. Put plainly: Cytotoxic activity against human tumor SCaBER bladder cells. Type of assay: functional, cell-based. The procedure, abridged:
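SCaBER cells maintained in EMEM with 10% FBS and nonessential amino acids. Seeded at (1-2) × 10⁴ cells/mL, 24 h preincubation, then 72 h compound exposure at various concentrations at 37 °C in 5% CO₂. MTT (5 mg/mL) for 4 h, then DMSO, read at 570/690 nm. IC50 is 50% absorbance drop vs control. At least two independent experiments averaged.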

For assay [8], the system named is Hs746T. Briefly: Cytotoxic activity against human tumor Hs 746.T stomach cells. In kind it is functional, cell-based. The procedure, abridged: as §2
The subject of assay [9] is SK-OV-3. Put plainly: Cytotoxic activity against human tumor SK-OV-3 ovary cells. In kind it is functional, cell-based. The note with it: SK-OV-3, Female gonad. The method in brief:
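SKOV3 cells grown in RPMI 1640 with 10% heat-inactivated FBS. Cells at (1-2) × 10⁴ cells/mL, preincubated 24 h, treated with graded concentrations for 72 h at 37 °C in 5% CO₂. MTT readout (5 mg/mL, 4 h), formazan in DMSO, absorbance 570 nm/690 nm. IC50 is the concentration for 50% absorbance reduction vs control. Mean of at least two independent experiments.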

The subject of assay [10] is Mus musculus. Briefly: Ratio of median survival time of treated mice (T) to that of median survival time of controls (C) in mice infected with p388 cells (in vivo) at a dose of 25 mg/kg. In kind it is functional. The procedure, abridged: as §1
Assay [11] relates to Mus musculus. Briefly: Ratio of median survival time of treated mice (T) to that of median survival time of controls (C) in mice infected with p388 cells (in vivo) at a dose of 1.56 mg/kg. In kind it is functional. The procedure, abridged: as §1
The subject of assay [12] is Mus musculus. Put plainly: Ratio of median survival time of treated mice (T) to that of median survival time of controls (C) in mice infected with p388 cells (in vivo) at a dose of 0.78 mg/kg. Type of assay: functional. The method in brief: as §1
For assay [13], the system named is SBC-3. Put plainly: Cytotoxic activity against human tumor SBC-3 lung cells. Type of assay: functional, cell-based. The procedure, abridged:
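SBC-3 cells cultured in RPMI 1640 plus 10% FBS. Plated at (1-2) × 10⁴ cells/mL, preincubated 24 h, then compound at various concentrations for 72 h at 37 °C in 5% CO₂. MTT solution (5 mg/mL) for 4 h, DMSO solubilization, absorbance 570 nm with 690 nm reference. IC50 is the dose halving absorbance vs control. Mean of at least two independent runs.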

Converted amounts (≈) assume the structure as drawn. Where only a bound is given, the exact number is not on record here.

For the compound `COc1cc([C@@H]2c3cc4c(cc3[C@@H](O[C@@H]3O[C@@H]5CO[C@@H](C)O[C@H]5[C@H](O)[C@H]3O)[C@H]3COC(=O)[C@H]23)OCO4)cc(OC)c1O` [ETOPOSIDE], the T/C – broadly, the ratio of treated to control – in [1] was 175%; in [2], 200%; in assay [5], 250%; in assay [6] it was above 375%; in [10], above 375%; in assay [11] it was 150%. Moreover, in assay [12], the T/C stood at 138%. Also, the IC50 – broadly, the concentration that gives 50% inhibition – in assay [3] is 1.6 µg/mL (≈ 2.72 µM); in [4], 0.15 µg/mL (≈ 0.255 µM); in [7], 0.276 µg/mL (≈ 0.469 µM); in assay [8], 3.29 µg/mL (≈ 5.59 µM); in assay [9] it was 1.06 µg/mL (≈ 1.8 µM); in [13] it was 0.0676 µg/mL (≈ 0.115 µM).

With `CN[C@H]1CN(c2ccc3c(=O)c(C(=O)O)cn(-c4nccs4)c3n2)C[C@@H]1OC` [VOSAROXIN], the IC50 in assay [3] is 0.388 µg/mL (≈ 0.967 µM); in assay [4], 0.0498 µg/mL (≈ 0.124 µM); in assay [7], 0.121 µg/mL (≈ 0.301 µM); in assay [8] it was 0.194 µg/mL (≈ 0.483 µM); in assay [9], 0.266 µg/mL (≈ 0.663 µM); in assay [13] it was 0.0319 µg/mL (≈ 0.0795 µM).
